According to ChEMBL document CHEMBL1145429, “Enaminone amides as novel orally active GABAA receptor modulators” (J Med Chem, 2007):
The source made the active and inactive calls. The rule behind the calls is not given here.

How the values were obtained:
Mus musculus [1] = experiment: Induction of loss of righting reflex in non-Swiss Albino mouse at 50 mg/kg, ip after 40 mins; format: functional, organism-based; set-up: dose 50 mg/kg
Procedure, shortened: (§1)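 Male NSA mice were dosed at 50 mg/kg ip or po in PEG 400 and then placed on their backs. Animals staying on their backs for more than 1 min were scored as having lost the righting reflex.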

Mus musculus [2] = experiment: Anticonvulsant activity against pentylenetetrazole-induced seizures in non-Swiss Albino mouse at 50 mg/kg, ip; format: functional, organism-based; set-up: dose 50 mg/kg
[3] = (§2) Displacement of [35S]TBPS from GABAA receptor in Sprague-Dawley rat cortex membrane; format: cell membranes
Rattus norvegicus [4] = organism: Rattus norvegicus; experiment: as §2; format: cell membranes
Mus musculus [5] = experiment: Induction of loss of righting reflex in non-Swiss Albino mouse at 50 mg/kg, po; format: functional, organism-based; set-up: dose 50 mg/kg; procedure, shortened: as §1
Mus musculus [6] = experiment: Suppression of locomotor activity in non-Swiss Albino mouse at 50 mg/kg, po; format: functional, organism-based; set-up: dose 50 mg/kg
Procedure, shortened: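 Male NSA mice, either nonhabituated or habituated (30 min in the chamber on 3 consecutive days), were given compound in PEG 400 or vehicle and immediately placed in an activity chamber. Horizontal beam breaks were recorded every 5 min, over 1 h for habituated mice. Activity was taken as total distance traveled (cm), with testing between 9 a.m. and 2 p.m.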

[7] = Enhancement of [3H]flunitrazepam binding to BZ-site of GABAA receptor in Sprague-Dawley rat cortex membrane; format: cell membranes
Procedure, shortened: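 Conditions and membrane preparation match the TBPS assay, except that GABA was 1 µM. Sites were labelled with 0.2 nM [3H]flunitrazepam, and nonspecific binding was defined with 1 µM clonazepam.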

Rattus norvegicus [8] = organism: Rattus norvegicus; experiment: Enhancement of [3H]muscimol binding to BZ-site of GABAA receptor in Sprague-Dawley rat cortex membrane; format: cell membranes
Mus musculus [9] = experiment: CNS toxicity by rotarod test in non-Swiss Albino mouse at 50 mg/kg, po; format: organism-based; set-up: dose 50 mg/kg, route oral; conditions: in vivo
Procedure, shortened: (§3)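 Mice were dosed orally and scored on the rotarod for CNS depressant potential. TD50, the dose causing behavioral toxicity in half the animals, was calculated from each dose-response function by the Litchfield-Wilcoxon method.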

[10] = Therapeutic index, ratio of light-dark MED to TD50 by rotarod test in non-Swiss Albino mouse at 3 mg/kg, po; format: organism-based; set-up: dose 3 mg/kg, route oral; conditions: in vivo, read-out: TI
Procedure, shortened: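 The index was calculated as […]. Both were measured in male NSA mice given oral doses. TD50 was derived by the Litchfield-Wilcoxon method, and light-dark time was recorded over a 3 min session 30 min after dosing.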

[11] = target: GABA-A receptor; alpha-1/beta-2/gamma-2 (Homo sapiens) (UniProt P14867+P47870+P18507); experiment: Activity at human GABAA alpha-1-beta-2-gamma-2L expressed in Xenopus oocytes assessed as potentiation of GABA currents in absence of GABA at 10 uM; format: cell-based; conditions: Oocyte
Mus musculus [12] = experiment: CNS toxicity by rotarod test in non-Swiss Albino mouse at 3 mg/kg, po; format: organism-based; set-up: dose 3 mg/kg, route oral; conditions: in vivo; procedure, shortened: as §3
Mus musculus [13] = experiment: Anxiolytic activity in non-Swiss Albino mouse assessed as reduction of time spent in dark at 3 mg/kg, po; format: functional, organism-based; set-up: dose 3 mg/kg
Procedure, shortened: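 Male NSA mice (25-30 g) were dosed po 30 min before a 3 min session in a light-dark box: a black compartment lit with red light and an illuminated white compartment, joined by a floor-level hole. Time spent in each compartment was recorded. Vehicle was 3:1 PEG 400/5% dextrose in water.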

Rattus norvegicus [14] = organism: Rattus norvegicus; experiment: Displacement of [3H]flunitrazepam from BZ-site of GABAA receptor in Sprague-Dawley rat cortex membrane; format: cell membranes
Procedure, shortened: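 P2 membrane pellet (sucrose homogenate spun 1000g then 9000g), resuspended in 50 mM Na/K phosphate pH 7.4 with 200 mM NaCl. Incubated with 0.2 nM [3H]flunitrazepam, 1 µM GABA and test drug in DMSO (≤1%) for 90 min at 25 °C. Nonspecific binding defined with 1 µM clonazepam. Filtration, scintillation counting; nonlinear regression fit.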

Compound: O=C(NC1CC1)/C(=C\Nc1ccc(Cl)cc1)C(=O)c1ccccc1Cl
- Activity (Mus musculus [1]): Active
- Activity (Mus musculus [2]): inactive
- IC50 [3]: 30 nM
- Imax (Rattus norvegicus [4]): 92%

Compound: CC(C)C(C)NC(=O)/C(=C\Nc1ccc(Cl)cc1)C(=O)c1ccccc1Cl (stereo unspecified)
- Activity (Mus musculus [2]): inactive
- IC50 [3]: 400 nM
- Imax (Rattus norvegicus [4]): 94%

Compound: CCOC(=O)/C(=C\Nc1ccc(C)cc1)C(=O)c1ccccc1Cl
- IC50 [3]: 450 nM
- Imax (Rattus norvegicus [4]): 93%

Compound: CCOC(=O)/C(=C\Nc1ccc(Cl)cc1)C(=O)c1ccccc1Cl
- Activity (Mus musculus [5]): inactive
- Activity (Mus musculus [1]): Active
- IC50 [3]: 90 nM
- Imax (Rattus norvegicus [4]): 95%
- Activity (Mus musculus [6]): inactive

Compound: CNC(=O)/C(=C\Nc1ccc(Cl)cc1)C(=O)c1ccccc1Cl
- Activity (Mus musculus [2]): inactive
- IC50 [3]: 160 nM
- Imax (Rattus norvegicus [4]): 74%

Compound: O=C(NC1CCCC1)/C(=C\Nc1ccc(Cl)cc1)C(=O)c1ccccc1Cl
- Activity (Mus musculus [2]): inactive
- IC50 [3]: 30 nM
- Imax (Rattus norvegicus [4]): 88%

Compound: CCC(C)NC(=O)/C(=C\Nc1ccc(Cl)cc1)C(=O)c1ccccc1Cl (stereo unspecified)
- Activity (Mus musculus [1]): Active
- Activity (Mus musculus [2]): inactive
- IC50 [3]: 20 nM
- Imax (Rattus norvegicus [4]): 86%

Compound: CCOC(=O)/C(=C\Nc1ccccc1Cl)C(=O)c1ccccc1Cl
- IC50 [3]: 700 nM
- Imax (Rattus norvegicus [4]): 100%

Compound: C#Cc1ccc(N/C=C(\C(=O)NCCC)C(=O)c2ccccc2Cl)cc1
- EC50 [7]: 60 nM
- Activity (Rattus norvegicus [8]): Active

Compound: CC(C)(C)NC(=O)/C(=C\Nc1ccc(Cl)cc1)C(=O)c1ccccc1Cl
- Activity (Mus musculus [2]): inactive
- IC50 [3]: 3000 nM
- Imax (Rattus norvegicus [4]): 100%

Compound: NC(=O)/C(=C\Nc1ccc(Cl)cc1)C(=O)c1ccccc1Cl
- Activity (Mus musculus [2]): inactive
- Imax (Rattus norvegicus [4]): 40%

Compound: CCCNC(=O)/C(=C\Nc1ccc(Cl)cc1)C(=O)c1ccccc1Cl
- Activity (Mus musculus [5]): inactive
- Activity (Mus musculus [1]): Active
- Activity (Mus musculus [2]): inactive
- IC50 [3]: 45 nM
- Imax (Rattus norvegicus [4]): 90%

Compound: CCOC(=O)/C(=C\Nc1ccc(F)cc1)C(=O)c1cc(F)c(Cl)cc1Cl
- IC50 [3]: 130 nM
- Imax (Rattus norvegicus [4]): 87%

Compound: CCC(CC)NC(=O)/C(=C\Nc1ccc(Cl)cc1)C(=O)c1ccccc1Cl
- Activity (Mus musculus [2]): inactive
- IC50 [3]: 80 nM
- Imax (Rattus norvegicus [4]): 86%

Compound: CCOC(=O)/C(=C\Nc1ccc(F)cc1)C(=O)c1cccc(Cl)c1
- IC50 [3]: 900 nM
- Imax (Rattus norvegicus [4]): 90%

Compound: CCNC(=O)/C(=C\Nc1ccc(Cl)cc1)C(=O)c1ccccc1Cl
- Activity (Mus musculus [5]): inactive
- Activity (Mus musculus [1]): Active
- Activity (Mus musculus [2]): inactive
- IC50 [3]: 50 nM
- Imax (Rattus norvegicus [4]): 82%
- Activity (Mus musculus [9]): Non-toxic

Compound: CC(C)NC(=O)/C(=C\Nc1ccc(Cl)cc1)C(=O)c1ccccc1Cl
- Activity (Mus musculus [1]): Active
- Activity (Mus musculus [2]): inactive
- selectivity ratio [10]: > 10
- Activity [11]: inactive
- IC50 [3]: 40 nM
- Imax (Rattus norvegicus [4]): 80%
- Activity (Mus musculus [12]): Non-toxic
- Activity (Mus musculus [13]): Active

Compound: CCOC(=O)/C(=C\Nc1cccc(Cl)c1)C(=O)c1ccccc1Cl
- IC50 [3]: 600 nM
- Imax (Rattus norvegicus [4]): 100%

Compound: O=C(NC1CCC1)/C(=C\Nc1ccc(Cl)cc1)C(=O)c1ccccc1Cl
- Activity (Mus musculus [1]): Active
- Activity (Mus musculus [2]): inactive
- IC50 [3]: 7 nM
- Imax (Rattus norvegicus [4]): 88%

Compound: O=C1CN=C(c2ccccc2Cl)c2cc([N+](=O)[O-])ccc2N1
- Activity (Rattus norvegicus [14]): Dose-dependent effect

Compound: CCOC(=O)/C(=C\Nc1ccc(F)cc1)C(=O)c1ccccc1Cl
- IC50 [3]: 300 nM
- Imax (Rattus norvegicus [4]): 93%

Compound: CCOC(=O)/C(=C\Nc1ccc(F)cc1)C(=O)c1ccc(Cl)cc1
- IC50 [3]: 490 nM
- Imax (Rattus norvegicus [4]): 100%

Compound: CCOC(=O)/C(=C\Nc1ccc(C(C)C)cc1)C(=O)c1ccccc1Cl
- IC50 [3]: 360 nM
- Imax (Rattus norvegicus [4]): 94%

Compound: C#Cc1ccc(N/C=C(\C(=O)OCC)C(=O)c2ccccc2Cl)cc1
- EC50 [7]: 6 nM
- Activity (Rattus norvegicus [8]): Active
- IC50 [3]: 8 nM
- Imax (Rattus norvegicus [4]): 100%
